From ChEMBL document CHEMBL4308830, “Design, Synthesis, and Characterization of 4-Undecylpiperidine-2-carboxamides as Positive Allosteric Modulators of the Serotonin (5-HT) 5-HT2C Receptor” (J Med Chem, 2018) come the findings set out here.

Activity calls are given as the source filed them. The rule behind the calls is not given here.

In data set [1] the target is T1, 5-hydroxytryptamine receptor 2C (Homo sapiens) (UniProt P28335).
T1 sequence (whole entry): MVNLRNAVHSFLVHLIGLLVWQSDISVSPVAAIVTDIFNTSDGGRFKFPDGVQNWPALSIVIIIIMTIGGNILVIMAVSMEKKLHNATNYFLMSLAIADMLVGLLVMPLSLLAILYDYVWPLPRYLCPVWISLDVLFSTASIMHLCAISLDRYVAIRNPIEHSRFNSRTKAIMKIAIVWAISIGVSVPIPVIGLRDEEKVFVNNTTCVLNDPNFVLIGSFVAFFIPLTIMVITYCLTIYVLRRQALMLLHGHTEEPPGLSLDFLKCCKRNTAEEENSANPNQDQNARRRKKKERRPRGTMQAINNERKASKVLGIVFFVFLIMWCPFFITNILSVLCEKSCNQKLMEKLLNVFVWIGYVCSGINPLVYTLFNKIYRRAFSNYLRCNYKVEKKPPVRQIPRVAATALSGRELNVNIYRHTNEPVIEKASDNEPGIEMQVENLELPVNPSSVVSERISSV
Description: Positive allosteric modulation of human 5-HT2CR expressed in CHO cells assessed as 5-HT-induced intracellular calcium release at 1 nM preincubated for 15 mins followed by 5-HT addition by calcium-4 dye based FLIPR assay (reference value: 100%). The data set is classed as functional, cell-based. An outline of the steps: (§1)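 CHO cells stably expressing human unedited INI 5-HT2CR were plated, serum-starved 3 h, then loaded with Calcium 4 dye plus 2.5 mM probenecid (60 min 37 °C, then 15 min RT). Compound (1 nM) was added; the read after this addition gave intrinsic agonism. 5-HT (10 pM–10 μM) followed 15 min later. FLIPR-TETRA: 10 s baseline, 1 s reads for 120 s after compound and 360 s after 5-HT. Emax came from 4-parameter fits, ≥3 biological replicates in triplicate.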
In general terms: A change in cytosolic calcium serves as a functional read-out for many receptors and channels.

Data set [2] addresses T1, 5-hydroxytryptamine receptor 2C (Homo sapiens). Description: Intrinsic agonist activity at human 5-HT2CR expressed in CHO cells assessed as induction of intracellular calcium release at 1 nM incubated for 15 mins measured every 1 sec for 120 secs by calcium-4 dye based FLIPR assay. The data set is classed as functional, cell-based. An outline of the steps:
as §1

In another data set the test system is CHO. Description: Cytotoxicity against CHO cells at 0.1 to 1000 nM after 1 hrs by LDH release assay. Type of data set: cell-based, Cricetulus griseus. Conditions: chinese hamster, 1 µM. The method in brief:
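Lactate dehydrogenase release assay for cytotoxicity, compounds tested at 0.1 nM and 1 μM.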
A general note: LDH in the medium is a marker of cell lysis.

For `CCCCCCCCCCC[C@@H]1CCN[C@H](C(=O)N[C@H](CO)[C@@H](C)O)C1`, in data set [1], the maximum response (Emax) is 111%. The outcome in data set [2] was inactive.

For the molecule `CCCCCCCCCCC[C@@H]1CCN[C@H](C(=O)N[C@H](C(=O)OC)[C@H](C)O)C1`, the Emax in data set [1] was found to be 102%. The outcome in data set [2] was inactive.

Consider `O=C(N[C@H](CO)[C@H](O)c1ccccc1)[C@@H]1C[C@H](CCC2CCCCC2)CCN1`, for which, in data set [1], the maximal effect (Emax) came out at 96%. For the same molecule, in data set [2], the result was inactive.

`CCCCCCCCCCC[C@@H]1CCN[C@H](C(=O)N[C@@H](Cc2cc3ccccc3[nH]2)C(=O)OC)C1`: the Emax in data set [1] was 102%. The result in data set [2] was inactive.

Take `O=C(N[C@H](CO)[C@H](O)c1ccccc1)[C@H]1C[C@@H](C2CCCCC2)CCN1`: the Emax in data set [1] was found to be 104%. In addition, the outcome in data set [2] was inactive. The Activity result in the data set on CHO was “Non-Toxic”.

Take `CCCCCCCCCCC[C@@H]1CCN[C@H](C(=O)NC[C@H](O)CO)C1`: the Emax in data set [1] came to 114%. Also, the result in data set [2] was inactive.

Consider `CCCCCCCCCCC[C@@H]1CCN[C@H](C(=O)O)C1` (relative stereo), for which, in data set [1], the Emax amounted to 109%. In addition, in data set [2], the result was inactive.

`O=C(N[C@H](CO)[C@H](O)c1ccccc1)[C@H]1C[C@@H](CCC2CCCCC2)CCN1`: in data set [1], the Emax is 89.6%. Moreover, in data set [2], the result was inactive. Moreover, the Activity entry in the data set on CHO is “Non-Toxic”.

`O=C(N[C@H](CO)[C@H](O)c1ccccc1)[C@@H]1C[C@H](C2CCCCC2)CCN1`: the Emax in data set [1] was determined as 105%. Further, the result in data set [2] was inactive. In addition, the Activity result in the data set on CHO was “Non-Toxic”.

On to `CCCCCCCCCCC[C@@H]1CCN[C@H](C(=O)N[C@H](CO)[C@H](O)c2ccccc2)C1`, for which the Emax in data set [1] worked out at 85.1%. Further, the result in data set [2] was inactive. Moreover, the Activity result in the data set on CHO is “Non-Toxic”.

Consider `CCCCCCCCCCC[C@@H]1CCN[C@H](C(=O)NC[C@H](O)CCl)C1`, for which the maximal response (Emax) in data set [1] turned out to be 114%. Besides, the outcome in data set [2] was inactive. For the same molecule, in the data set on CHO, the Activity entry is “Non-Toxic”.

On to `CCCCCCCCCCC[C@@H]1CCN[C@H](C(=O)NC[C@@H](O)CO)C1`, for which, in data set [1], the maximum response (Emax) was found to be 106%. Further, the outcome in data set [2] was inactive.

For `CCCCCCCCCCC[C@@H]1CCN[C@H](C(=O)N[C@@H](CO)[C@H](C)O)C1`, in data set [1], the maximal response (Emax) worked out at 112%. In addition, the result in data set [2] was inactive.

Take `CCCCCCCCCCC[C@@H]1CCN[C@H](C(=O)N[C@@H](Cc2ccc(O)cc2)C(=O)OC)C1`: the maximal response (Emax) in data set [1] amounted to 104%. In addition, the outcome in data set [2] was inactive.

As to `CC1CCC(CC[C@H]2CCN[C@@H](C(=O)N[C@@H](CO)[C@@H](O)c3ccccc3)C2)CC1` (stereo partly drawn), the maximal effect (Emax) in data set [1] stood at 116%. Further, the outcome in data set [2] was inactive.

As for `CCCCCCCCCCC[C@@H]1CCN[C@H](C(=O)N[C@@H](CO)[C@@H](O)c2ccccc2)C1`, the Emax in data set [1] worked out at 109%. Besides, the outcome in data set [2] was inactive.

Take `CC1CCC(CC[C@@H]2CCN[C@H](C(=O)N[C@@H](CO)[C@@H](O)c3ccccc3)C2)CC1` (stereo partly drawn): the maximal effect (Emax) in data set [1] was 107%. Also, the result in data set [2] was inactive.

For the molecule `CCCCCCCCCCC[C@@H]1CCN[C@H](C(=O)NC(CO)CO)C1` (relative stereo), the Emax in data set [1] turned out to be 108%. In data set [2], the outcome was inactive. The Activity result in the data set with CHO is on record as “Non-Toxic”.

Consider `CCCCCCCCCCC[C@H]1CCN[C@@H](C(=O)N[C@@H](CO)[C@@H](O)c2ccccc2)C1`, for which the Emax in data set [1] was found to be 102%. The outcome in data set [2] was inactive.

As to `CCCCCCCCCCC[C@@H]1CCN[C@H](C(=O)NCCO)C1` (relative stereo), the Emax in data set [1] stood at 108%. The outcome in data set [2] was inactive. The Activity result in the data set on CHO was “Non-Toxic”.

Consider `CCCCCCCCCCC[C@H]1CCN[C@@H](C(=O)N[C@H](CO)[C@H](O)c2ccccc2)C1`, for which, in data set [1], the maximal response (Emax) was 93.9%. In data set [2], the result was inactive.

For the molecule `CCCCCCCCCCC[C@@H]1CCN[C@H](C(=O)NCCN2CCOCC2)C1` (relative stereo), the Emax in data set [1] turned out to be 107%. The outcome in data set [2] was inactive.

Consider `CCCCCCCCCCC[C@@H]1CCN[C@H](C(=O)N[C@@H](CO)C(=O)OC)C1`, for which, in data set [1], the maximal effect (Emax) stood at 99.6%. Also, the outcome in data set [2] was inactive.

The Emax is the greatest response seen or fitted, relative to the assay's reference.
